Among the data in ChEMBL document CHEMBL4138073, “Synthesis and biological evaluation of 8-hydroxy-2,7-naphthyridin-2-ium salts as novel inhibitors of acetylcholinesterase (AChE) and butyrylcholinesterase (BChE)” (Medchemcomm, 2017) are pKa, inhibition and IC50 values, retold here.

A short description of series [1]: Dissociation constant, pKa of the compound at 52 uM at pH 2.3 to 12.3 by UV-Vis spectroscopy. The format is physicochemical.
Series [2] concerns the target Cholinesterase (Equus caballus) (UniProt P81908). The series can be described thus: Inhibition of horse serum BChE at 10 uM using butyrylthiocholine chloride substrate by spectrophotometry based Ellman's assay. An outline of the steps:
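Ellman kinetic assay in microplates: equine serum BChE (final 0.350 U/ml) added last to start reaction; butyrylthiocholine chloride pseudo-substrate with DTNB; absorbance at 412 nm; 25 °C (room temperature). Tris-HCl 50 mM pH 8 buffer with DMSO ≤0.05% final. Compound absorbance read before enzyme addition as blank. Physostigmine 10 µM final as positive control. Primary screen at 10 µM.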

The next series has as its target Acetylcholinesterase (Electrophorus electricus, UniProt O42275). The series can be described thus: Inhibition of electric eel AChE at using acetylthiocholine iodide substrate by spectrophotometry based Ellman's assay.
In a further series the target is Cholinesterase (Equus caballus, UniProt P81908). Kind of series: Inhibition of horse serum BChE at using butyrylthiocholine chloride substrate by spectrophotometry based Ellman's assay. A general note: Ellman's reagent forms a yellow product with free thiols.
Cholinesterase, sequence (P81908 whole entry): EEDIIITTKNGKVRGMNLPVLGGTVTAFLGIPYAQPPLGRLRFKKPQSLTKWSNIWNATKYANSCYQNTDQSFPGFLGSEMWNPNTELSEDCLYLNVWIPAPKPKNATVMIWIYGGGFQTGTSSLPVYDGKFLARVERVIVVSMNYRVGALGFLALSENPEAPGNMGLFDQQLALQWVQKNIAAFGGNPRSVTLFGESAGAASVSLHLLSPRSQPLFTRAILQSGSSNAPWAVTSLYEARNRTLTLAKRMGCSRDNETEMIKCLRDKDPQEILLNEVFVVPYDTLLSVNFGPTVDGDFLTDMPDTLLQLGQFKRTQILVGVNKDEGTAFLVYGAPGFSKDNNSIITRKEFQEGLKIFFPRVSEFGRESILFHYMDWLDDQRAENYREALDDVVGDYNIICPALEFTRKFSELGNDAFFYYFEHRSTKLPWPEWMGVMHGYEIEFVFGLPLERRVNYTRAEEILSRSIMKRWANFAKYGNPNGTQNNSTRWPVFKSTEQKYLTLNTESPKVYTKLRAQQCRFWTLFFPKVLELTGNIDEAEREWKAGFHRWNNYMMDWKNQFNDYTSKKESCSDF

Active and inactive are the calls of the source. The rule behind the calls is not given here.

Acetylcholinesterase, sequence (O42275 whole entry): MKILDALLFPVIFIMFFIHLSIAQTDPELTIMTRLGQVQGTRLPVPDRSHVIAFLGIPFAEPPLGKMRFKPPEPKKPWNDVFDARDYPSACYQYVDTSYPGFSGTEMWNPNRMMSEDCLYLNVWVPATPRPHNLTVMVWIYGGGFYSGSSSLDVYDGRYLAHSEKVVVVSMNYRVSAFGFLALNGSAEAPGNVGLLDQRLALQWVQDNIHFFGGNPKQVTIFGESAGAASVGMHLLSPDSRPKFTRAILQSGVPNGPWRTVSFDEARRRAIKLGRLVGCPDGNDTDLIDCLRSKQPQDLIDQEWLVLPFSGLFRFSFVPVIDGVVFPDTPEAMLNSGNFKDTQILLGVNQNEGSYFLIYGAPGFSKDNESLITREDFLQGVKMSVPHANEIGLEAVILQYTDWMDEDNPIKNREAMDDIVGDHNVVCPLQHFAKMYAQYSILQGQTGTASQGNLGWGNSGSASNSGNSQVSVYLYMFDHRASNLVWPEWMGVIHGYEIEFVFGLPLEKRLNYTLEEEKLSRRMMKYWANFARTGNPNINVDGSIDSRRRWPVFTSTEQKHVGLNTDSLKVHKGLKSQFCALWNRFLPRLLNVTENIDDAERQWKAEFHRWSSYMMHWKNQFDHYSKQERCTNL
Cholinesterase (Equus caballus), sequence (P81908 whole entry): as the sequence (P81908 whole entry) above

On to `C[n+]1ccc2cc(-c3ccccc3)nc(O)c2c1`, for which, in series [1], the pKa (as a rule, the negative logarithm of the acid dissociation constant) at 52 µM amounted to 8.7.
For the compound `CC[n+]1ccc2cc(-c3ccccn3)nc(O)c2c1`, the inhibition (usually the change of the read-out against control, counted positive when it falls) in series [2] was determined as 48.5%.
Compound `Oc1nc(-c2ccccc2)cc2cc[n+](Cc3ccccc3)cc12` displayed an inhibition in series [2] of 76.4%. Further, the IC50 (commonly the concentration that gives 50% inhibition) amounted to 2.57 µM against Acetylcholinesterase and 4.99 µM at Cholinesterase.
On to `Oc1nc2c(c3cc[n+](Cc4ccccc4)cc13)CCc1ccccc1-2`, for which, in series [2], the inhibition entry was “inactive”.
The compound `CC[n+]1ccc2cc(-c3ccccc3)nc(O)c2c1` came in with an inhibition in series [2] of 45.9%.
In series [2], `C[n+]1ccc2cc(-c3ccccc3)[nH]c(=O)c2c1` registered an inhibition of 51.6%.
As for `CC[n+]1ccc2c3c(nc(O)c2c1)-c1ccccc1C3`, in series [2], the inhibition came to 77.3%. At Acetylcholinesterase, this compound gave a concentration for half-maximal inhibition (IC50) of 1.55 µM.
Compound `CC[n+]1ccc2cc(-c3ccc4ccccc4c3)nc(O)c2c1` yielded an inhibition in series [2] of 59.5%.
Take `Oc1nc(-c2ccc3ccccc3c2)cc2cc[n+](Cc3ccccc3)cc12`: the inhibition in series [2] is 97.1%. Moreover, the IC50 against Acetylcholinesterase was found to be 0.99 µM; on Cholinesterase, 2.88 µM.
